Assay outcomes as filed in PubChem BioAssay.
The list is not random: actives were taken first. Their share in the collection is about 1.9%.
ADAM10 inh = human ADAM10 inhibitors, primary screen, biochemical, QFRET, HTS. Disintegrin and metalloproteinase domain-containing protein 10 (Homo sapiens), O14672. recombinant ADAM10, EDANS/DABCYL FRET peptide cleavage, 3 h. inhibition, % at 7 µM. hit rate 0.62% among 370,000. AID 720582, 2013;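 active = inhibition above a per-campaign cutoff equal to the mean of compounds falling between control-based bounds plus 3 SD, cut at about 20% in these data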
Target sequence (O14672 214-748 limits assumed): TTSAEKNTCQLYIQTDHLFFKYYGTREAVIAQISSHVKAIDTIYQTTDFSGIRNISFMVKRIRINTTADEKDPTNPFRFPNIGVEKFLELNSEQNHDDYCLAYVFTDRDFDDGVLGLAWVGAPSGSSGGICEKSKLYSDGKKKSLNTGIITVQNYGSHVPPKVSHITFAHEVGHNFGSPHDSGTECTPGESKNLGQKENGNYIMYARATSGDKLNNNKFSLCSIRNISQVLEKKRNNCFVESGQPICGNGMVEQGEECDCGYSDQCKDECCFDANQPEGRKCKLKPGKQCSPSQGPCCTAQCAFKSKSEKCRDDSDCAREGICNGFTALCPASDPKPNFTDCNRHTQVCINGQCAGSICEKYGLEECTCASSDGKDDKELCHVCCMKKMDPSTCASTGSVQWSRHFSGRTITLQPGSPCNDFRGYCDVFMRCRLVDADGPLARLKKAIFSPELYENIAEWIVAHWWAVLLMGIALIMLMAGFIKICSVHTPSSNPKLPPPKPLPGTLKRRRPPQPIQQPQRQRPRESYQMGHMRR
SENP1 FRET inh = human SENP1 catalytic domain inhibitors, primary screen, biochemical, FRET, uHTS | Sentrin-specific protease 1 (Homo sapiens), Q9P0U3 | recombinant SENP1 catalytic domain, CyPet-SUMO1-YPet FRET cleavage | inhibition, % at 10 µM | hit rate 0.21% among 360,000;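 active = inhibition at least 30% at 10 µM, raw YFP signal under a set limit, fluorescence ratio 0.5 to 1.5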
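material = recombinant human SENP1 catalytic domain, His6-tagged | quantity = 20 pM enzyme | reagent = 25 nM SUMO1 FRET substrate | compound dosing = 10 µM single point, 0.5% DMSO | timing = 50 min enzyme reaction, room temperature, light-protected | detection = FRET, CFP and YFP emission | control set = no-enzyme low, enzyme-DMSO high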
FAS-TE inh = FAS thioesterase domain inhibitors, primary screen, biochemical, fluorescence intensity, uHTS; Fatty acid synthase (Homo sapiens), P49327; recombinant FAS-TE, OMFH fluorogenic substrate, fluorescence endpoint; inhibition, % at 15 µM; hit rate 0.67% among 360,000; AID 602261, 2012;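 active = compounds whose normalised, plate-corrected inhibition of enzyme fluorescence in the single-dose primary screen is 50% or more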
ADAM17 inh = ADAM17 inhibitors, primary screen, biochemical, QFRET; Disintegrin and metalloproteinase domain-containing protein 17 (Homo sapiens), P78536; recombinant ADAM17, EDANS/DABCYL FRET peptide cleavage; inhibition, % at 6.95 µM; hit rate 0.83% among 370,000;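 active = inhibition above the mean of compounds lying between control limits plus 3 SD, set per campaign, cut at about 8.5% in these data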
ADAM10 confirm = human ADAM10 inhibitors, confirmation, biochemical, QFRET, triplicate; shares compounds with ADAM10 inh; ADAM10 QFRET peptide cleavage, EDANS fluorescence; inhibition, % at 6.95 µM; hit rate 1% among 2,100; AID 743208, 2013;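 active = inhibition above about 20% chosen separately for each screening run, limit read from the data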
ADAM17 counter = ADAM17 inhibitors, counter-screen for ADAM10 exosite inhibitor project, biochemical, QFRET, high throughput. ADAM17 QFRET peptide cleavage, EDANS fluorescence. hit rate 0.5% among 2,100. shares compounds with ADAM10 inh. inhibition, % at 6.95 µM;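 active = mean triplicate inhibition above the solvent-only control wells' mean plus 3 SD, cut at about 12% in these data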
ADAM10 counter = ADAM10 inhibitors, counter-screen for ADAM17 exosite inhibitor project, biochemical, FRET, human ADAM10; shares compounds with ADAM17 inh; recombinant ADAM10, EDANS/DABCYL FRET peptide cleavage, 3 h; inhibition, % at 6.95 µM; hit rate 47% among 2,900; AID 743256, 2014;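 active = mean inhibition over the triplicate runs exceeds the activity threshold set in the earlier primary screen, cut at about 20% in these data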
ADAM17 confirm = ADAM17 inhibitors, hit retest, confirmation, biochemical, QFRET peptide cleavage; shares compounds with ADAM17 inh; recombinant ADAM17, EDANS/DABCYL QFRET peptide cleavage; inhibition, % at 6.95 µM; hit rate 65% among 2,900; AID 743257, 2014;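 active = mean inhibition across replicates above the hit cutoff set in the primary screen, cut at about 8.5% in these data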
Of the large screens only hits and unclear results are named; the others gave an inactive call (follow-up assays come after a bar, where shown).

CC(C)C1C(=O)N(Cc2cn(CCC3OCCO3)nn2)CCS(=O)(=O)N1Cc1ccc(-c2ccc(F)cc2Cl)cc1 (configuration not stated)	ADAM10 inh 24.0, ADAM17 inh 10.0 | ADAM10 confirm inactive | ADAM17 counter inactive | ADAM10 counter 33.3 | ADAM17 confirm 17.5
COc1cccc(NC(=O)C(Sc2nnc(-c3ccncc3)n2-c2ccc(Cl)cc2)c2ccccc2)c1 (configuration not stated)	ADAM10 inh 38.3, ADAM17 inh 14.1 | ADAM10 confirm inactive | ADAM17 counter inactive | ADAM10 counter 29.8 | ADAM17 confirm 15.6
COc1ccc(-c2cc(-c3nnc(SCC(=O)N4CCOCC4)n3N)[nH]n2)cc1	none (no result: SENP1 FRET inh, FAS-TE inh)
COc1ccc(C2CC(c3ccccc3)=NN2C(=O)COC(=O)c2cccnc2Cl)cc1 (configuration not stated)	ADAM10 inh 20, ADAM17 inh 8.9 | ADAM10 confirm inactive | ADAM17 counter inactive | ADAM10 counter inactive | ADAM17 confirm 9.3
CC(COc1cccc(C#N)c1)CN1CCC(C(O)(c2ccccc2)c2ccccc2)CC1 (configuration not stated)	none (no result: SENP1 FRET inh, FAS-TE inh)
CCN1CCc2nc3sc(C(=O)N4CCc5ccccc5C4)c(N)c3cc2C1	none
COc1ccc(NC(=S)Nc2nc(CC(=O)Nc3ccccc3OC)cs2)cc1	ADAM10 inh 24, ADAM17 inh 9.3 | ADAM10 confirm inactive | ADAM17 counter inactive | ADAM10 counter inactive | ADAM17 confirm 14
CN1CCCCC(NC(=O)c2ccc(F)cc2)C1=O (configuration not stated)	none (no result: SENP1 FRET inh, FAS-TE inh)
Cc1cc(SCC(=O)Nc2cccc(S(N)(=O)=O)c2)c(C)cc1Br	none
CCCc1nc2ccccc2c(C(=O)OC(C)C(=O)NCc2ccc3c(c2)OCO3)c1CC (configuration not stated)	ADAM10 inh 27, ADAM17 inh 10 | ADAM10 confirm inactive | ADAM17 counter inactive | ADAM10 counter 25 | ADAM17 confirm 12
Cc1ccc(Nc2nc(N/N=C/c3c[nH]c4ccccc34)nc(N3CCOCC3)n2)cc1	ADAM10 inh 22, ADAM17 inh 10 | ADAM10 confirm inactive | ADAM17 counter inactive | ADAM10 counter 27 | ADAM17 confirm 16
CSc1cccc(NC(=O)/C=C/c2ccc(Cl)cc2)c1	ADAM10 inh 22, ADAM17 inh 14 | ADAM10 confirm inactive | ADAM17 counter inactive | ADAM10 counter 45 | ADAM17 confirm 16
C=CCN1[C@H](Cc2ccccc2)COc2cc(N3CCSCC3)ccc2S1(=O)=O	none (no result: SENP1 FRET inh, FAS-TE inh)
O=C(Nc1ccccc1)OCC1COC(c2ccccc2)(c2ccccc2)O1 (configuration not stated)	ADAM10 inh 25, ADAM17 inh 11 | ADAM10 confirm inactive | ADAM17 counter inactive | ADAM10 counter 24 | ADAM17 confirm 12
O=C(Nc1cc(Oc2ccccc2)cc([N+](=O)[O-])c1)C12CC3CC(C1)CC(n1cnc(Cl)n1)(C3)C2	ADAM10 inh 21.9, ADAM17 inh 9.7 | ADAM10 confirm inactive | ADAM17 counter inactive | ADAM10 counter 28.4 | ADAM17 confirm 11.2
Cc1nc2scc(-c3cccs3)c2c(=O)o1	none
CCCCNC(=O)NC1CCN(CC(=O)Nc2ccc3c(c2)OCCO3)CC1	none (no result: SENP1 FRET inh, FAS-TE inh)
C=CCC[C@@H](Cc1ccc(F)cc1)C(=O)OC[C@@H](Cc1c[nH]c2ccccc12)NC(=O)[C@@H](CC=C)CC(=O)NCCO	ADAM10 inh 28, ADAM17 inh 17 | ADAM10 confirm inactive | ADAM17 counter inactive | ADAM10 counter 29 | ADAM17 confirm 15
Cc1ccc(C)c(Cn2nnc3c(=O)[nH]c(C4CCN(S(=O)(=O)c5ccc(S(=O)(=O)NC6CC6)cc5)CC4)nc32)c1	ADAM10 inh 25, ADAM17 inh 11 | ADAM10 confirm inactive | ADAM17 counter inactive | ADAM10 counter 39 | ADAM17 confirm 21
CCCCCCn1c(=O)n2n(c1=O)C[C@]1(OC(=O)NCc3ccccc3F)CN(S(=O)(=O)c3ccc(C)cc3)C[C@]1(O)C2	ADAM10 inh 37, ADAM17 inh 14 | ADAM10 confirm inactive | ADAM17 counter inactive | ADAM10 counter 33 | ADAM17 confirm 16
COc1ccccc1CCn1cnc(-c2ccccc2F)c1CC(C)C	none (no result: SENP1 FRET inh, FAS-TE inh)
O=C(CNC(=S)N(Cc1ccccc1)Cc1ccccc1F)NCCc1ccc(Cl)cc1	ADAM10 inh 24, ADAM17 inh 10 | ADAM10 confirm inactive | ADAM17 counter inactive | ADAM10 counter 21 | ADAM17 confirm 14
Cc1ccc(Nc2nnc(SCC(=O)c3ccc(Br)s3)s2)c(C)c1	ADAM10 inh 24.1, ADAM17 inh 8.7 | ADAM10 confirm inactive | ADAM17 counter inactive | ADAM10 counter inactive | ADAM17 confirm 9.9
O=C(OC(C(=O)Nc1cccc(C(F)(F)F)c1)c1ccccc1)C1CCCCC1 (configuration not stated)	ADAM10 inh 25.2, ADAM17 inh 11.7 | ADAM10 confirm inactive | ADAM17 counter inactive | ADAM10 counter 20.1 | ADAM17 confirm 12.6
CCCCCCCCN1C(=O)N2Cc3ccc(C)cc3C2CS1(=O)=O (configuration not stated)	none (no result: SENP1 FRET inh, FAS-TE inh)
Cc1cccc(-c2cccc3c4c([nH]c23)[C@@H]2C[C@H](N(C)C(=S)Nc3ccc(C#N)cc3)[C@H]([C@H](C)O)CN2CC4)c1	none (no result: SENP1 FRET inh, FAS-TE inh)
O=C(NCc1cccs1)C1CCN(S(=O)(=O)c2ccc([N+](=O)[O-])cc2)CC1	none (no result: SENP1 FRET inh, FAS-TE inh)
